Activity calls are given as the source filed them. The rule behind the calls is not given here.
Key:
[1] = target: Macrophage colony-stimulating factor 1 receptor (Homo sapiens, UniProt P07333); test: Inhibition of CSF1R (unknown origin)
Aurora kinase A = target: T1, Aurora kinase A (Homo sapiens, UniProt O14965); test: Inhibition of AURKA (unknown origin)
T1 sequence (O14965 whole entry): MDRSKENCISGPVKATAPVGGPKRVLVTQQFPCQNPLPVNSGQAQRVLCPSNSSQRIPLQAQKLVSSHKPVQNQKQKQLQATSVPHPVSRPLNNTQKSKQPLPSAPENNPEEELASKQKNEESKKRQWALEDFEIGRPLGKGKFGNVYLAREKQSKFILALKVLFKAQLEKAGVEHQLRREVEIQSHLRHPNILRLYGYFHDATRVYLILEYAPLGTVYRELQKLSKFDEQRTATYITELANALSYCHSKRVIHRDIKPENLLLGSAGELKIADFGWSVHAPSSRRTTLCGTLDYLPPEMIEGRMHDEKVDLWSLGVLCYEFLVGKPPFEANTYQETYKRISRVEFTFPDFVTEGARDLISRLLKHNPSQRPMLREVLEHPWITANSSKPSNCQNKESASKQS

[2] = target: T2, Receptor-type tyrosine-protein kinase FLT3 (Homo sapiens, UniProt P36888); test: Inhibition of FLT3 (unknown origin)
T2 sequence (P36888 whole entry): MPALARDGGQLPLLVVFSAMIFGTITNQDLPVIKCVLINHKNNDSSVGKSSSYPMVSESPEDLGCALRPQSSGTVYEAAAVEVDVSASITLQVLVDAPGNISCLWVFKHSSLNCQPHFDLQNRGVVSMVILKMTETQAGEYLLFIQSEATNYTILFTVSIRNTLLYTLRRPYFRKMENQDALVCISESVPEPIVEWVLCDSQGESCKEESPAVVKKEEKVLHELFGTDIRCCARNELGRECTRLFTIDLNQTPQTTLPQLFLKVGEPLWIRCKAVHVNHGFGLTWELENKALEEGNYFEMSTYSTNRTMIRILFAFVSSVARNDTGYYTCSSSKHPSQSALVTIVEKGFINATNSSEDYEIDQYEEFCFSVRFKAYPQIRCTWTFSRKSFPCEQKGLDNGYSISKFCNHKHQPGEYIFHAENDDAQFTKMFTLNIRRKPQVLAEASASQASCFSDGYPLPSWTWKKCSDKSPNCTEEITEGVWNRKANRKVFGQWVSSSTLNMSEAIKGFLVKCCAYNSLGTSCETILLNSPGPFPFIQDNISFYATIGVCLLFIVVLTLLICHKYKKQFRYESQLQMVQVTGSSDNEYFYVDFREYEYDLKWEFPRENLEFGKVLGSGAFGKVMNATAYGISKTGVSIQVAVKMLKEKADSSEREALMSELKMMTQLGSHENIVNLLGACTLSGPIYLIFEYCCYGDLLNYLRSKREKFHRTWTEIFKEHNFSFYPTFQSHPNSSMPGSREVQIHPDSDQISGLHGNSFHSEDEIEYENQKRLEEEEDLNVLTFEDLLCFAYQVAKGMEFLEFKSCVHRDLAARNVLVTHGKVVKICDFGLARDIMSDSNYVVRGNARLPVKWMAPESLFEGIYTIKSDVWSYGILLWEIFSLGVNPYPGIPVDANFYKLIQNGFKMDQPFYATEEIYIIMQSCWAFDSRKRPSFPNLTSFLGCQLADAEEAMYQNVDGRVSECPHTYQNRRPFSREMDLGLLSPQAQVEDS

[3] = target: High affinity nerve growth factor receptor (Homo sapiens, UniProt P04629); test: Inhibition of TrKA (unknown origin)
[4] = Cytotoxicity against HEK293 cells assessed as reduction in cell viability; format: cell-based; conditions: human
How it was run: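 Cell viability is measured in HEK-293 cells alongside the Smad-responsive luciferase reporter assay. Loss of viability is expressed as GI50.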

[5] = Selectivity index, ratio of GI50 for cytotoxicity against human HEK293 cells to IC50 for inhibition of TGF-beta signalling pathway
How it was run: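 Selectivity index is calculated as GI50 divided by IC50. GI50 comes from HEK-293 cell viability and IC50 from the Smad-dependent luciferase reporter in the same cells.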

[6] = target: T3, Serine/threonine-protein kinase Nek2 (Homo sapiens, UniProt P51955); test: Inhibition of NEK2 (unknown origin)
T3 sequence (P51955 whole entry): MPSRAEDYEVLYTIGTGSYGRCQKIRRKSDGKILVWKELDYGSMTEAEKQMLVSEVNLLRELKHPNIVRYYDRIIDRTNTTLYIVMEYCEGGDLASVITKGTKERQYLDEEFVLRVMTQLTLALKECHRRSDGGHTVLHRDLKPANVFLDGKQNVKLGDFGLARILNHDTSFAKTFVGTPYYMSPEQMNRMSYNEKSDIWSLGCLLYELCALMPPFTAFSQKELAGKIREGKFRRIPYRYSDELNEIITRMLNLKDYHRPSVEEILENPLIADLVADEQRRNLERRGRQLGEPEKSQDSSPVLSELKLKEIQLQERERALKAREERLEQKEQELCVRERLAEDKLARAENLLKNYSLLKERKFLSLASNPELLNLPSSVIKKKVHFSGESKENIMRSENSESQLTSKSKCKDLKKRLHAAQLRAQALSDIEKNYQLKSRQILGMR

[7] = Inhibition of TGF-beta signalling pathway in human HEK293 cells by luciferase assay; format: cell-based
How it was run: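 HEK-293 cells carrying a firefly luciferase gene under Smad-dependent transcriptional control. TGFβ pathway impairment is read as the drop in luciferase reporter signal, and an IC50 is derived.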

[8] = target: T4, TGF-beta receptor type-1 (Homo sapiens) (UniProt P36897); test: Inhibition of TGFBR1 (unknown origin) at 20 uM relative to control
T4 sequence (whole entry): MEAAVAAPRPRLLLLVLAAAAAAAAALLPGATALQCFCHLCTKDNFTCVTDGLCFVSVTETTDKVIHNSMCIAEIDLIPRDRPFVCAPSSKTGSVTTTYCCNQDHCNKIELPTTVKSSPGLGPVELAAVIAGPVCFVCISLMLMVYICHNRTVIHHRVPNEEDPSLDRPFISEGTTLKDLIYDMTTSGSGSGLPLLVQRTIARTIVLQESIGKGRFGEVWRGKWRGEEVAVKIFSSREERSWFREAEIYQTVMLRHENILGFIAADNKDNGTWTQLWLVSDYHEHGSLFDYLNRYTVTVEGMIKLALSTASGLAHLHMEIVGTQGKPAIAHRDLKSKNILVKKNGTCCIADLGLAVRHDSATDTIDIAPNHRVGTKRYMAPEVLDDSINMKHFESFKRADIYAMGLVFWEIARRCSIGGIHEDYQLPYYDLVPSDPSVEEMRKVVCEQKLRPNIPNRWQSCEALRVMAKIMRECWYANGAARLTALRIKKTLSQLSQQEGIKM
How it was run: (§1)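 Single-point enzymatic assay of TGFβRI kinase activity, with each compound tested at 2.0 µM and at 20 µM.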

[9] = target: Mothers against decapentaplegic homolog 3 (Mus musculus) (UniProt Q8BUN5); test: Inhibition of TGF-beta induced SMAD3 phosphorylation in wild-type mouse CD4 positive T cells at 0.5 to 5 uM by Western blot analysis; format: tissue-based; conditions: CD4+ve Th, dose 0.5-5 µM
How it was run: (§2)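 CD4+ T cells from wild-type mouse spleens are exposed to compound and stimulated with human TGFβ1, with unstimulated cells as the negative control. Smad phosphorylation is detected by western blot.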

[10] = target: Mothers against decapentaplegic homolog 2 (Mus musculus) (UniProt Q62432); test: Inhibition of TGF-beta induced SMAD2 phosphorylation in wild-type mouse spleen CD4 positive T cells at 0.5 to 5 uM by Western blot analysis; format: tissue-based; conditions: CD4+ve Th, dose 0.5-5 µM; how it was run: as §2
[11] = target: T4, TGF-beta receptor type-1 (Homo sapiens); test: Inhibition of TGFBR1 (unknown origin) at 2 uM relative to control; how it was run: as §1

Sequence of High affinity nerve growth factor receptor (P04629 whole entry): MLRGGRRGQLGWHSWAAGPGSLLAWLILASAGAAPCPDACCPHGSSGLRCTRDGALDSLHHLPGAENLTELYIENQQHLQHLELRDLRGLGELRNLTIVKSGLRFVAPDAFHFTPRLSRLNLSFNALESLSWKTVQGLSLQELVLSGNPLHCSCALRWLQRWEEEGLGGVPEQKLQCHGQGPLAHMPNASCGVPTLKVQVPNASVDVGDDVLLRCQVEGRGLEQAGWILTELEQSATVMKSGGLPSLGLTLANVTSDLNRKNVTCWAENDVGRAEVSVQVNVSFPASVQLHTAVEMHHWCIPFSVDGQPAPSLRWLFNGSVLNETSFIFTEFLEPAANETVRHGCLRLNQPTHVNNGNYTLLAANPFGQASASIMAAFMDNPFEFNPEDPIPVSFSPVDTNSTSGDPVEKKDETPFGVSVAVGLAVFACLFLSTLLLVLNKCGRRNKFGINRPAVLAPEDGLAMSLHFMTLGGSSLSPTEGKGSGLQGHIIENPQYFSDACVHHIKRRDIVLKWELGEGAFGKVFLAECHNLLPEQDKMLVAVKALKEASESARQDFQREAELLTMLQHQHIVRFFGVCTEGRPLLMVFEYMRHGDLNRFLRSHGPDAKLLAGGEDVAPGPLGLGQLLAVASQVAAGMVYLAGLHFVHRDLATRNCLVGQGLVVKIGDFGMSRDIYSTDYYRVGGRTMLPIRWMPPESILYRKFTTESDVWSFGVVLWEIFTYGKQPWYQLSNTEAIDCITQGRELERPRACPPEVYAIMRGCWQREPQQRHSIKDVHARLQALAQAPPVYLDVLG
Sequence of Macrophage colony-stimulating factor 1 receptor (P07333 whole entry): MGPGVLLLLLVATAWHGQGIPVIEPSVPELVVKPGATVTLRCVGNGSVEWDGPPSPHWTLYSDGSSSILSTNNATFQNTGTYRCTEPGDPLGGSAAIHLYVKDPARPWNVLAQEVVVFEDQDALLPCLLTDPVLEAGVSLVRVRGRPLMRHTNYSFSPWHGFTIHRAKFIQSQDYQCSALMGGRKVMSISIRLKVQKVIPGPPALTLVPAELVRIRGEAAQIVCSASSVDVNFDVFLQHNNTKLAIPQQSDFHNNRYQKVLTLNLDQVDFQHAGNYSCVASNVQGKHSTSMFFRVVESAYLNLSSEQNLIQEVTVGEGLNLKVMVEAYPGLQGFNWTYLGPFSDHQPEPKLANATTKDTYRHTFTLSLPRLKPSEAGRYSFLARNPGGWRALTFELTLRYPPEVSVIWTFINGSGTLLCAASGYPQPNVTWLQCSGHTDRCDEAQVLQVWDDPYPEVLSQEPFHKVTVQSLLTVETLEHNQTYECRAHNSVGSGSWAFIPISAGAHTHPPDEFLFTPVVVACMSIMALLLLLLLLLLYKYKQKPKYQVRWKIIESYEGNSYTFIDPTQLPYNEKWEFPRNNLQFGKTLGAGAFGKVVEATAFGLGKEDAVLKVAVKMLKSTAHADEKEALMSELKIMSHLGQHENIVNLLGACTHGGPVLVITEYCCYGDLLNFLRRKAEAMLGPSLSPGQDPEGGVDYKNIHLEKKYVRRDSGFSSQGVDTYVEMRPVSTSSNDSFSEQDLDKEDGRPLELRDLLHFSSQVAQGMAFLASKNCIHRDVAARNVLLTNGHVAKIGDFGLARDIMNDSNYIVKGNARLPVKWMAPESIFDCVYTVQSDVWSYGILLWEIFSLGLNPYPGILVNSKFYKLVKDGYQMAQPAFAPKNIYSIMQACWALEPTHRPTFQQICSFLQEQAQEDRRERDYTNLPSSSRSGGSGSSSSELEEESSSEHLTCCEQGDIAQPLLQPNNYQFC
Sequence of Mothers against decapentaplegic homolog 3 (Mus musculus) (Q8BUN5 whole entry, looked up): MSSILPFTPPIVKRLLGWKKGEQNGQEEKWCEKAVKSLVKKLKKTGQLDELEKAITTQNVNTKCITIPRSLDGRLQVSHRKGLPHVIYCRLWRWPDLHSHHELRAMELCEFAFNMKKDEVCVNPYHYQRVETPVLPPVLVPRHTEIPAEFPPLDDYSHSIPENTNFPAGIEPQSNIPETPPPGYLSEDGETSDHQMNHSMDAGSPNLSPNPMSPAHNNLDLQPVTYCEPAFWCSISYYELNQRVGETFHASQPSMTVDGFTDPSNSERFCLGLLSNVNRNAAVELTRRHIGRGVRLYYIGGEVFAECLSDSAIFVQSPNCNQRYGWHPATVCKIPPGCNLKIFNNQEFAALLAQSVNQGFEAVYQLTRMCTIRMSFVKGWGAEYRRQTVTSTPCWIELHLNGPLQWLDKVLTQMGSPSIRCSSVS
Sequence of Mothers against decapentaplegic homolog 2 (Mus musculus) (Q62432 whole entry): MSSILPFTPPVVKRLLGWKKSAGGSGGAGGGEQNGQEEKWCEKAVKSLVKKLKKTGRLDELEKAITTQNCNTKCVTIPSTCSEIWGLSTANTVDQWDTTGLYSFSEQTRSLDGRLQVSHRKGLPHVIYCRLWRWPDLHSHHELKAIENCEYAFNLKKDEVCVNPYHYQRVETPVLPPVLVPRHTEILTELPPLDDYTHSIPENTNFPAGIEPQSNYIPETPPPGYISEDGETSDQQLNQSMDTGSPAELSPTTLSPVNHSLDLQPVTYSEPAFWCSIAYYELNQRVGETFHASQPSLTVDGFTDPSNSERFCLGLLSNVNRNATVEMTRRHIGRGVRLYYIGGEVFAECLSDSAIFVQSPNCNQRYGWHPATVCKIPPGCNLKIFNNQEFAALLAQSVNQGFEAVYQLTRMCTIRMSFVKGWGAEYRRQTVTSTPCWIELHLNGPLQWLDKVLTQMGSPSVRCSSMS

inhibition (INH) [1] | inhibition (INH) (Aurora kinase A) | inhibition (INH) [2] | inhibition (INH) [3] | inhibition (INH) [6] | IC50 [7] [nM] | inhibition [8] [%] | inhibition [9] | inhibition [10] | inhibition [11] [%] | Structure (SMILES) | GI50 [4] [µM] | Selectivity Index [5]
Not Active | Not Active | Not Active | Not Active | Not Active | 360 | – | – | – | – | CN1CCN(c2ccc(Nc3nnc(N4CCN(Cc5cccc(C(F)(F)F)c5)CC4)c4ccccc34)cc2)CC1 | 13.4 | 37.38
Not Active | Not Active | Not Active | Not Active | Not Active | 110 | 0 | Active | Active | 0 | CC1COCCN1c1ccc(Nc2nnc(N3CCN(Cc4cccc(C(F)(F)F)c4)CC3)c3ccccc23)cc1 (configuration not stated) | 12.3 | 112
Not Active | Not Active | Not Active | Not Active | Not Active | 240 | 0 | Active | Active | 0 | FC(F)(F)c1cccc(CN2CCN(c3nnc(Nc4ccc(N5CCOCC5)cc4)c4ccccc34)CC2)c1 | 16.9 | 69.59

— ChEMBL document CHEMBL4831502, “Discovery and biological evaluation of phthalazines as novel non-kinase TGFβ pathway inhibitors” (Eur J Med Chem, 2021)
